High-throughput results: PubChem BioAssay, NMMLSC
MEKK2wt PB1 HTS = raises or lowers MEK5 binding to wildtype human MEKK2 PB1 domain; bead flow cytometry, Alexa488-MEK5 binding to MEKK2 WT; actives lie on both sides; binding response (% of control), % at 10 µM; 290,000 tested, 1.1% active; AID 1531; in the data active = binding response below about 67% or above about 130%
MEKK2mut PB1 HTS = signal of MEK5 binding to mutant human MEKK2 PB1 domain; percent response, % at 10 µM; bead flow cytometry, Alexa488-MEK5 binding to MEKK2 mutant; AID 1530; 290,000 tested, 0.35% active; in the data active = percent response above about 24%, passing the limit was not always enough
MEKK3 PB1 HTS = modulators (inhibitors or enhancers) of MEK5 binding to human MEKK3 PB1 domain | Q99759 | binding response (% of control), % at 10 µM | AID 1529 | 290,000 tested, 1.4% active | bead-based flow cytometry, Alexa488-MEK5 binding to MEKK3; actives lie on both sides; 0 = blocked by unlabeled MEK5, 100 = vehicle;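 active = binding response more than 3 SD above or below the average of its plate-row segment, actives on both sides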;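 note: Alexa488 bead fluorescence after subtracting the streptavidin-only scavenger bead signal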
ABCB1 block = inhibitors of human ABCB1 transporter, ABCG2 counter-screen; 190,000 tested, 0.067% active; P08183; inhibition, % at 6.6 µM; CCRF-Adr cells, JC-1 efflux, flow cytometry; in the data active = inhibition above about 40%;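 note: 0% = vehicle and 100% = reference inhibitor; higher value means more JC-1 retained so stronger ABCB1 efflux block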
ABCG2 inh = human ABCG2 inhibition, ABCB1 as counter-screen. IgMXP3 cells, JC-1 efflux, flow cytometry. inhibition, % at 6.6 µM. 190,000 tested, 0.1% active. AID 1325;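 active = inhibition above 80%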;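 note: 0% = DMSO and 100% = nicardipine control wells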
Target sequence (Q9UNQ0 whole entry, looked up): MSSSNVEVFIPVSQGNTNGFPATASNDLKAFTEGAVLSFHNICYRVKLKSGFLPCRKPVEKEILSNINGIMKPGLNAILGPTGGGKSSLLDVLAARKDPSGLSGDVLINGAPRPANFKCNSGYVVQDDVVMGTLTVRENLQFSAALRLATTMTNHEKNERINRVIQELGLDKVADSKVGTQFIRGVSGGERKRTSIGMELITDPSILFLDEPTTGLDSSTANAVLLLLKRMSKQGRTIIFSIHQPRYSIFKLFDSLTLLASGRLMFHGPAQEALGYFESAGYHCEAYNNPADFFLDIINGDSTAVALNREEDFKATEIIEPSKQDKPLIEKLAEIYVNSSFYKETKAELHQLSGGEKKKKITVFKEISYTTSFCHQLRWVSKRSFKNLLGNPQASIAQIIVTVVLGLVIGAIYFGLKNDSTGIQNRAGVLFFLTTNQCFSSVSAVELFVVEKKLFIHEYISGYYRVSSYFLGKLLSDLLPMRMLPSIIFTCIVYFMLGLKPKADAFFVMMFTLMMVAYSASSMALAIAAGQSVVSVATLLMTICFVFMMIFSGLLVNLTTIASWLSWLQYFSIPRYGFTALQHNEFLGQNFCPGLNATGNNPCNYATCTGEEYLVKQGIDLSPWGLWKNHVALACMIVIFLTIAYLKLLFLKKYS
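material = IgMXP3 (ABCG2) plus far-red-tagged CCRF-Adr (ABCB1) cells | amount = 3 million cells/mL, equal mix of both lines | also added = JC-1 transporter substrate | dosing = one concentration, 6.6 µM final | schedule = 10 min at 25 °C | measured by = flow cytometric JC-1 green MFI at 530 nm | read-out basis = percent efflux inhibition, scaled nicardipine 100% to DMSO 0%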
MEKK2wt confirm = raises or lowers MEK5 binding to wildtype human MEKK2, retest; shares compounds with MEKK3 PB1 HTS; binding response (% of control), % at 10 µM; AID 1892; bead flow cytometry, Alexa488-MEK5 binding to MEKK2 WT; actives lie on both sides; 5,900 tested, 2.4% active; in the data active = binding response below about 16% or above about 210%; inactive = in between
MEKK2mut-MEK5 = signal of MEK5 binding to mutant human MEKK2, retest; shares compounds with MEKK3 PB1 HTS; bead flow cytometry, Alexa488-MEK5 binding to MEKK2 mutant; percent response, % at 10 µM; 5,900 tested, 2% active; in the data active = percent response mostly above about 71%, no sharp cut-off; inactive = mostly below about 38%;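 note: higher means compound restores mutant binding toward wildtype level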
MEKK3 confirm = MEKK3-MEK5 PB1 inhibition, single concentration confirmation; shares compounds with MEKK3 PB1 HTS; bead flow cytometry, Alexa488-MEK5 binding to MEKK3; stronger effect = lower value; binding response (% of control), % at 10 µM; 5,900 tested, 1.8% active; AID 1894;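 active = binding response below 72% of control, or above a set upper limit, though filed actives all read lower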;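 note: 100% = DMSO only wells and 0% = binding blocked by excess unlabeled MEK5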
Starred values were filed as active, the others as inactive; nt = not tested or not shown; + = active, no number; [ ] = remark or other dose. In the library only some 2.3% were active in any assay of this set; here they are far more common.

SMILES | MEKK2wt PB1 HTS | MEKK2mut PB1 HTS | MEKK3 PB1 HTS | ABCB1 block | ABCG2 inh | MEKK2wt confirm | MEKK2mut-MEK5 | MEKK3 confirm
O=C(CSc1ncnc2scc(-c3ccccc3)c12)Nc1ccc(C(=O)O)cc1 | 94.0 | -7.0 | 94.0 | nt | nt | nt | nt | nt
Fc1ccc(COc2ccc(Br)cc2CNCc2ccncc2)cc1 | 114.0 | 17.0 | 100.0 | 3.6 | 11.8 | nt | nt | nt
CNCC(=O)Nc1c(C)n[nH]c1C | 108.0 | 1.0 | 148.0* | 0.0 | 1.4 | 113.0 | 11.0 | 106.0
COc1cc(OC)cc(C(=O)NNC(=O)c2ccccn2)c1 | 106.0 | 0.0 | 135.0* | -0.5 | -8.1 | 113.0 | 5.0 | 105.0
O=C(CCN1C(=O)C2C3CCC(C3)C2C1=O)Nc1cccc(Cl)c1 (configuration not stated) | 100.0 | -5.0 | 98.0 | nt | nt | nt | nt | nt
CS(=O)c1ccc(-n2c(=O)n(Cc3ccccc3)c(=O)c3[nH]cnc32)cc1 (configuration not stated) | 107.0 | 6.0 | 108.0 | nt | nt | nt | nt | nt
CS(=O)(=O)N1CCN(C(=O)COc2ccc3ccccc3c2)CC1 | 113.0 | 29.0 | 132.0* | nt | nt | 100.0 | -7.0 | 105.0
CCn1c(CNC(=O)c2cccs2)nnc1SCC(=O)Nc1ccc(Cl)cc1 | 110.0 | 0.0 | 128.0* | 2.1 | 24.4 | 97.0 | -5.0 | 95.0
CCC(C)NC(=O)CN1C(=O)c2cccc3cccc1c23 (configuration not stated) | 100.0 | 5.0 | 102.0 | nt | nt | nt | nt | nt
Cc1ccc(-n2c(C)cc(C(=O)COc3cccnc3[N+](=O)[O-])c2C)cc1 | 110.0 | 0.0 | 152.0* | 2.4 | 55.3 | 98.0 | -8.0 | 99.0
CC1CCCC(NC(=O)CSc2nnnn2C)C1C (configuration not stated) | -8.0*[inhibitor] | -23.0 | 0.0*[inhibitor] | 1.1 | 3.4 | 102.0 | 6.0 | 105.0
CCOC(=O)Cn1c(=N)n(CCOc2ccc3ccccc3c2)c2ccccc21 | 146.0* | 19.0 | 105.0 | 1.4 | 9.9 | 150.0 | 23.0 | 104.0
O=C(Cn1nc(-c2ccccc2Cl)ccc1=O)Nc1ccc(Br)cc1 | nt | + | 140.0* | 1.9 | 18.2 | 103.0 | 0.0 | 104.0
COc1ccccc1NC(=O)CNC(=O)c1ccccc1C | 78.0 | -17.0 | 75.0*[inhibitor] | 0.2 | 7.7 | 102.0 | 3.0 | 107.0
COc1ccc(NC(=O)c2cc3ccc(O)cc3o/c2=N\O)cc1 | 101.0 | 1.0 | 105.0 | nt | nt | nt | nt | nt
COC(=O)/C=c1/sc2nc3ccccc3n2c1=O | 81.0 | -15.0 | 80.0*[inhibitor] | -0.2 | -0.1 | 98.0 | -4.0 | 98.0
COC(=O)c1cc(C#N)c(OC(C)C)nc1C | 123.0 | 7.0 | 142.0* | 0.6 | 6.0 | 98.0 | -3.0 | 97.0
CCN1CCc2nc(NC(=O)CC(c3ccccc3)c3ccccc3)sc2C1 | 183.0* | 44.0* | 109.0 | 1.2 | 2.2 | 194.0 | 51.0 | 110.0
C=CCn1c(SCC(=O)Nc2sc(C)c(C)c2C(=O)OCC)nnc1-c1sc(N)nc1C | 99.0 | 14.0 | 100.0 | -1.2 | 2.7 | nt | nt | nt
Cc1ccc(C2=NN(CC(=O)NCc3cccnc3)C(=O)CC2)cc1 | 110.0 | 1.0 | 140.0* | 0.3 | 6.4 | 104.0 | 8.0 | 105.0
CCOP(=O)(NC12CC3CC(CC(C3)C1)C2)NC12CC3CC(CC(C3)C1)C2 | 97.0 | -7.0 | 100.0 | nt | nt | nt | nt | nt
O=S(=O)(Nc1nc(-c2ccccc2)cs1)c1cc(Cl)ccc1Cl | 100.0 | 1.0 | 103.0 | nt | nt | nt | nt | nt
CCN(CC)CCOc1ncnc2c1oc1ccccc12 | 102.0 | 1.0 | 101.0 | 0.0 | 1.6 | nt | nt | nt
